Reference: ChEMBL document CHEMBL1777679, “Discovery and optimization of pyrazoline compounds as B-Raf inhibitors” (Bioorg Med Chem Lett, 2010)
Values after ≈ are worked out from the molar mass of the structure shown.

Experiments:
[1] = biological target: T1, Serine/threonine-protein kinase B-raf (Homo sapiens, UniProt P15056, V600E); experiment: Inhibition of B-Raf V600E mutant-mediated pERK phosphorylation in human A375 cells after 3 hrs by whole cell ELISA assay; type: cell-based, A-375
In short: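 A375 human melanoma cells (B-Raf V600E) were seeded overnight and exposed to inhibitor for 3 h. Cells were then fixed, permeabilized and blocked overnight. Detection used anti-phospho-ERK antibody for 1 h, then an HRP conjugate, with tetramethylbenzidine read at OD 650 nm.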

[2] = biological target: T1, Serine/threonine-protein kinase B-raf; experiment: Inhibition of B-Raf V600E mutant after 2 hrs; conditions: in the assay text read “after 3 hrs” for “after 2 hrs”
In short: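 Raf kinase activity measured with a biotinylated peptide substrate at 30 °C for 3 h. After the stop step, the mixture was incubated 2 h on a streptavidin-coated flashplate and counts were read by scintillation.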

[3] = biological target: T1, Serine/threonine-protein kinase B-raf; experiment: Inhibition of B-Raf V600E mutant after 3 hrs
[4] = biological target: T1, Serine/threonine-protein kinase B-raf; experiment: Inhibition of B-Raf V600E mutant
In short: (§1)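 Raf kinase reaction with biotinylated peptide substrate run 3 h at 30 °C. After a stop step, the mixture is held 2 h on streptavidin-coated flashplates to capture the substrate, and the plates are read by scintillation counting.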

[5] = Aqueous solubility of the compound in 50 mM of potassium phosphate buffer at pH 6.8 by turbidimetric method; type: physicochemical
In short: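 Turbidimetric kinetic solubility in 50 mM potassium phosphate buffer, pH 6.8.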

[6] = biological target: Serine/threonine-protein kinase B-raf (Homo sapiens, UniProt P15056); experiment: Inhibition of B-Raf; in short: as §1
Chain of Serine/threonine-protein kinase B-raf (Homo sapiens, UniProt P15056) (P15056 whole entry): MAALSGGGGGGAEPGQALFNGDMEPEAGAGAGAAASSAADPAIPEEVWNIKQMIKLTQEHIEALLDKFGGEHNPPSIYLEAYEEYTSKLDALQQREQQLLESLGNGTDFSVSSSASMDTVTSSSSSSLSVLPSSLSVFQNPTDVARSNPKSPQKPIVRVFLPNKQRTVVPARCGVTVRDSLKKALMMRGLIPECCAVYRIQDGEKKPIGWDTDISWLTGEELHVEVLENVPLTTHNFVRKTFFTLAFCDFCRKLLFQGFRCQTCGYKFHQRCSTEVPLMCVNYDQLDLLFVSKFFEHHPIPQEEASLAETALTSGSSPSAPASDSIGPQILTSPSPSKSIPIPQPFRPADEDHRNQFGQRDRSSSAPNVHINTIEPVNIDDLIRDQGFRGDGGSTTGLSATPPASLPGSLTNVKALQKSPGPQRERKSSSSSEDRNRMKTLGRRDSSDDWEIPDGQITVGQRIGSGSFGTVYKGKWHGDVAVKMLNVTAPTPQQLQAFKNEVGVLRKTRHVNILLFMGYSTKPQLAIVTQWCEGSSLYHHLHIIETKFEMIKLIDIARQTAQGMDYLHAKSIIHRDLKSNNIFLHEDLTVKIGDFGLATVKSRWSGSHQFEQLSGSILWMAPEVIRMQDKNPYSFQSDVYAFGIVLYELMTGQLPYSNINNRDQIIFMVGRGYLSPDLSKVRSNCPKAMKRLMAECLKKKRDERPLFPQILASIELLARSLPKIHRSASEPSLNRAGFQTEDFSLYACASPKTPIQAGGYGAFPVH

[7] = biological target: RAF proto-oncogene serine/threonine-protein kinase (Homo sapiens, UniProt P04049); experiment: Inhibition of C-Raf
Chain of RAF proto-oncogene serine/threonine-protein kinase (P04049 whole entry): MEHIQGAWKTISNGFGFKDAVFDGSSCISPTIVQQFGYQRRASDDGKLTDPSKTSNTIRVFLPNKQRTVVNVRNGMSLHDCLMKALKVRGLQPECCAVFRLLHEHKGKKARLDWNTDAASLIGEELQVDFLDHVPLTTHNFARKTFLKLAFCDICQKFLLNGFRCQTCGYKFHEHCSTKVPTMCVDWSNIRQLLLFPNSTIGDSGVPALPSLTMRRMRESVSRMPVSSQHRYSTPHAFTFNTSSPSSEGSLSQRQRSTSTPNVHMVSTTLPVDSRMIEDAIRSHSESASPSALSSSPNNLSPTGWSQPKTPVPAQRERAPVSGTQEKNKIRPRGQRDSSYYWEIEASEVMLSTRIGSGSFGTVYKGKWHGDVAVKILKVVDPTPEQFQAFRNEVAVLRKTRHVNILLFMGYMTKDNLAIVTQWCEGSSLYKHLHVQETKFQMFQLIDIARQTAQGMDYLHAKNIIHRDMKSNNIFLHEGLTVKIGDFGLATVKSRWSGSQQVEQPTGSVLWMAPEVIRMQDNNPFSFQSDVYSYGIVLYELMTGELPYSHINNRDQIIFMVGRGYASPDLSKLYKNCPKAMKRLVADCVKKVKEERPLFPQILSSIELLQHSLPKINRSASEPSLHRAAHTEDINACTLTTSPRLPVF

[8] = Clearance in Sprague-Dawley rat at 0.5 to 1 mg/kg, iv and 10 mg/kg, po; type: ADME, organism-based; conditions: in vivo
In short: (§2)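 Male SD rats dosed intravenously at 0.5 mg/kg or 1 mg/kg, or orally at 10 mg/kg. Plasma exposure, clearance and oral bioavailability derived from plasma levels.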

[9] = AUC in Sprague-Dawley rat at 0.5 to 1 mg/kg, iv and 10 mg/kg, po; type: ADME, organism-based; conditions: plasma; in short: as §2
[10] = Bioavailability in Sprague-Dawley rat at 0.5 to 1 mg/kg, iv and 10 mg/kg, po; type: ADME, organism-based; conditions: in vivo; in short: as §2

T1 sequence (P15056 2-766 V600E limits assumed): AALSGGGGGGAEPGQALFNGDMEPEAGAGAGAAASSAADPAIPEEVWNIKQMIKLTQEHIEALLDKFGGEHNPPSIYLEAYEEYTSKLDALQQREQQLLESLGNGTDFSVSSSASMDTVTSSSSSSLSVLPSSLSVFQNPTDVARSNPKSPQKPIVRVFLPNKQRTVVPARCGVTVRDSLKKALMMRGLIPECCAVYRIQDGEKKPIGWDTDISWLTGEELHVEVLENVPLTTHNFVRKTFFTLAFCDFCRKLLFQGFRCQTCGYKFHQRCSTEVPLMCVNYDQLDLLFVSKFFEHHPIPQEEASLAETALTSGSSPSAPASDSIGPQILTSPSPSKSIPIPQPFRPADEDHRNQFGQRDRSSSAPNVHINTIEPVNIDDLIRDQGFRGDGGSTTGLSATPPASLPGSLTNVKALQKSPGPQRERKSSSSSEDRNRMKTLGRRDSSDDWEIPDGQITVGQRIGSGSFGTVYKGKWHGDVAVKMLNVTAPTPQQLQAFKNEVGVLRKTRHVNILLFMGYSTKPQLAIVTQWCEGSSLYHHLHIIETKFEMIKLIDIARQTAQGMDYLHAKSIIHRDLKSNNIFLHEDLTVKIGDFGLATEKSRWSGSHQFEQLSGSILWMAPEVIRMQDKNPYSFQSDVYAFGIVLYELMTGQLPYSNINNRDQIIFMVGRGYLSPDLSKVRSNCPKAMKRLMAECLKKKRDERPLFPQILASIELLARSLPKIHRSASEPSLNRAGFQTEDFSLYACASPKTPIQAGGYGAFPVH

Structure (SMILES)	IC50 [1] [nM]	IC50 [2] [nM]	further results
O=C(c1ccc(-c2cccc(CN3CCCC3)c2)s1)N1N=C(c2cccnc2)CC1c1c(O)cccc1F (racemic)	41	8	
O=C(c1ccc(-c2ccccn2)s1)N1N=C(c2cccnc2)CC1c1ccccc1O (racemic)	180		IC50 [3]: 23 nM; IC50 [4]: 23 nM; solubility kinetic [5]: 5.8 µg/mL (≈ 13.6 µM); IC50 [6]: 17 nM; IC50 [7]: 27 nM
NCc1ccc(-c2ccc(C(=O)N3N=C(c4cccnc4)CC3c3c(O)cccc3F)s2)cc1 (racemic)	37	3	
O=C(c1ccc(-c2ccc3c(c2)CNCC3)s1)N1N=C(c2cccnc2)CC1c1c(O)cccc1F (racemic)	21	3	
O=C(c1ccc(-c2ccc3c(c2)CNC3)s1)N1N=C(c2cccnc2)CC1c1c(O)cccc1F (racemic)	60		IC50 [3]: 2 nM; clearance [8]: 15 mL/min/kg; AUC [9]: 8.4 µM·h; bioavailability [10]: 37%
NCc1ccccc1-c1ccc(C(=O)N2N=C(c3cncc(F)c3)CC2c2ccccc2O)s1 (racemic)	180		IC50 [3]: 21 nM
NCc1ccccc1-c1ccc(C(=O)N2N=C(c3cncc(N)c3)CC2c2ccccc2O)s1 (racemic)	64	7	
O=C(c1ccc(-c2ccccn2)s1)N1N=C(c2cncc(CO)c2)CC1c1ccccc1O (racemic)	39	3	
O=C(c1ccc(-c2ccc3c(c2)CNC3)s1)N1N=C(c2cncc(CO)c2)CC1c1c(O)cccc1F (racemic)	120	3	
NCc1ccccc1-c1ccc(C(=O)N2N=C(c3cncc(N)c3)CC2c2c(O)cccc2F)s1 (racemic)	56	4	
O=C(c1ccc(-c2cccc3c2CCNC3)s1)N1N=C(c2cccnc2)CC1c1c(O)cccc1F (racemic)	180		clearance [8]: 11.7 mL/min/kg; AUC [9]: 26 µM·h; bioavailability [10]: 89%
NCc1ccccc1-c1ccc(C(=O)N2N=C(c3cccnc3)CC2c2ccccc2O)s1 (racemic)	270	10	clearance [8]: 65 mL/min/kg; AUC [9]: 4.9 µM·h; bioavailability [10]: 76%
O=C(c1ccc(-c2ccccn2)s1)N1N=C(c2cccnc2)CC1c1ccccc1 (racemic)		799	
O=C(c1ccc(-c2ccccn2)s1)N1N=C(c2cccnc2)CC1c1cccc(O)c1 (racemic)	> 25000	670	
O=C(c1ccc(-c2ccccn2)s1)N1N=C(c2cccnc2)CC1c1cccc(F)c1O (racemic)	1400	13	
O=C(c1ccc(-c2ccccn2)s1)N1N=C(c2cccnc2)CC1c1cc(F)ccc1O (racemic)	680	7	
O=C(c1ccc(-c2ccccn2)s1)N1N=C(c2cccnc2)CC1c1ccc(F)cc1O (racemic)	1400	11	
O=C(c1ccco1)N1N=C(c2cccnc2)CC1c1ccccc1O (racemic)	1800		IC50 [3]: 200 nM
O=C(c1ccc(-c2ccccn2)s1)N1N=C(c2cccnc2)CC1c1ccccc1O (single isomer, unassigned; enantiomer 1)	280		
O=C(c1ccc(-c2ccccn2)s1)N1N=C(c2cccnc2)CC1c1ccccc1O (single isomer, unassigned; enantiomer 2)	14000		

More lines, in order of falling IC50 [1], values ahead:

IC50 [1] [nM]	IC50 [2] [nM]	Structure (SMILES)	further results
1500	79	Cc1ccccc1-c1ccc(C(=O)N2N=C(c3cccnc3)CC2c2ccccc2O)s1 (racemic)	
390	6	NCc1cccc(-c2ccc(C(=O)N3N=C(c4cccnc4)CC3c3ccccc3O)s2)c1 (racemic)	
210	7	Cc1nc(-c2ccc(C(=O)N3N=C(c4cccnc4)CC3c3ccccc3O)s2)cs1 (racemic)	
140	5	O=C(c1ccc(-c2ccc(CO)cc2)s1)N1N=C(c2cccnc2)CC1c1ccccc1O (racemic)	
110	6	O=C(c1ccc(-c2cccc(CN3CCCC3)c2)s1)N1N=C(c2cccnc2)CC1c1ccccc1O (racemic)	
89	9	Cn1cc(-c2ccc(C(=O)N3N=C(c4cccnc4)CC3c3ccccc3O)s2)cn1 (racemic)	
85	7	NCc1ccccc1-c1ccc(C(=O)N2N=C(c3cccnc3)CC2c2c(O)cccc2F)s1 (racemic)	clearance [8]: 26.7 mL/min/kg; AUC [9]: 11 µM·h; bioavailability [10]: 85%
82	5	NCc1ccc(-c2ccc(C(=O)N3N=C(c4cccnc4)CC3c3ccccc3O)s2)cc1 (racemic)	
80	5	O=C(c1ccc(-c2ccccn2)s1)N1N=C(c2cccnc2)CC1c1c(O)cccc1F (racemic)	
63	3	CC(=O)Nc1cncc(C2=NN(C(=O)c3ccc(-c4ccccn4)s3)C(c3ccccc3O)C2)c1 (racemic)	
55	3	Cn1cc(-c2ccc(C(=O)N3N=C(c4cccnc4)CC3c3c(O)cccc3F)s2)cn1 (racemic)	
34	3	O=C(c1ccc(-c2ccc3c(c2)CCNC3)s1)N1N=C(c2cccnc2)CC1c1c(O)cccc1F (racemic)	
31	3	Nc1cncc(C2=NN(C(=O)c3ccc(-c4ccccn4)s3)C(c3ccccc3O)C2)c1 (racemic)	
25	4	O=C(c1ccc(-c2ccc3c(c2)CNCC3)s1)N1N=C(c2cccnc2)CC1c1ccccc1O (racemic)	
21	5	O=C(c1ccc(-c2ccc3c(c2)CCNC3)s1)N1N=C(c2cccnc2)CC1c1ccccc1O (racemic)	
19	4	O=C(c1ccc(-c2ccc3c(c2)CNC3)s1)N1N=C(c2cccnc2)CC1c1ccccc1O (racemic)	clearance [8]: 58.3 mL/min/kg; AUC [9]: 0.89 µM·h; bioavailability [10]: 14%
18	3	Nc1cncc(C2=NN(C(=O)c3ccc(-c4ccccn4)s3)C(c3c(O)cccc3F)C2)c1 (racemic)	
